This passage reports Concentration results from ChEMBL document CHEMBL1123348, “Characterization of the neurotoxic potential of m-methoxy-MPTP and the use of its N-ethyl analogue as a means of avoiding exposure to a possible Parkinsonism-causing agent” (J Med Chem, 1986).

What all share (format): functional, organism-based
Test [1] concerns Mus musculus. In words: Tested for the concentration of HVA in striatum of mouse brain one week after four daily injections at dose of 40 mg/kg. Further details: dose 40 mg/kg. In a few lines:
(§1)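 Male CRL/CFW mice received subcutaneous injections daily for 4 days. Animals were killed 7 days after the last dose. Brains were removed rapidly, and striata were dissected, frozen on dry ice and stored at -15 °C until analysis of dopamine, DOPAC and HVA. Values are means ± standard errors for 6 mice/group.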

Test [2] has as its system Mus musculus. In words: Tested for the concentration of HVA in striatum of mouse brain one week after four daily injections at doses of 20 mg/kg. Further details: dose 20 mg/kg. In a few lines: as §1
Test [3] relates to Mus musculus. In words: Tested for the concentration of dopamine in striatum of mouse brain one week after four daily injections at 80 mg/kg of the compound. Further details: dose 80 mg/kg. An outline of the steps:
as §1

In test [4] the test system is Mus musculus. In words: Tested for the concentration of HVA in striatum of mouse brain one week after four daily injections at dose of 80 mg/kg. Also on record: dose 80 mg/kg. In a few lines:
as §1

Test [5] concerns Mus musculus. In words: Tested for the concentration of dopamine in striatum of mouse brain one week after four daily injections at 80 mg/kg dose. Also on record: dose 80 mg/kg. In a few lines: as §1
Test [6] has as its system Mus musculus. In words: Tested for the concentration of HVA in striatum of mouse brain one week after four daily injections at a dosage of 80 mg/kg. Further details: dose 80 mg/kg. An outline of the steps: as §1
Test [7] concerns Mus musculus. In words: Tested for the concentration of dopamine in striatum of mouse brain one week after four daily injections at 40 mg/kg dose. Further details: dose 40 mg/kg. An outline of the steps:
as §1

In test [8] the test system is Mus musculus. In words: Tested for the concentration of DOPAC (dihydroxyphenyl-acetic acid) in striatum of mouse brain one week after four daily injections at a dosage of 80 mg/kg. Also on record: dose 80 mg/kg. In a few lines:
as §1

The subject of test [9] is Mus musculus. In words: Tested for the concentration of DOPAC (dihydroxyphenyl-acetic acid) in striatum of mouse brain one week after four daily injections at dose of 40 mg/kg. Also on record: dose 40 mg/kg. In a few lines: as §1
Test [10] deals with Mus musculus. In words: Tested for the concentration of dopamine in striatum of mouse brain one week after four daily injections at 20 mg/kg dose. Further details: dose 20 mg/kg. An outline of the steps: as §1
For test [11], the system named is Mus musculus. In words: Tested for the concentration of DOPAC (dihydroxyphenyl-acetic acid) in striatum of mouse brain one week after four daily injections at dose of 80 mg/kg. Further details: dose 80 mg/kg. An outline of the steps:
as §1

The test system of test [12] is Mus musculus. In words: Tested for the concentration of DOPAC (dihydroxyphenyl-acetic acid) in striatum of mouse brain one week after four daily injections at dose of 20 mg/kg. Also on record: dose 20 mg/kg. An outline of the steps:
as §1

For test [13], the system named is Mus musculus. In words: Tested for the concentration of HVA in striatum of mouse brain one week after four daily injections at dose of 20 mg/kg. Also on record: dose 20 mg/kg. In a few lines:
as §1

SMILES strings stand for the structures. Where “and” joins values, the source holds several entries; their conditions need not be identical. Equal values may be shown once.

In the case of `COc1cccc(C2=CCN(C)CC2)c1`, the Concentration in the test on Mus musculus [1] is 5.66 nM/g; in the test with Mus musculus [2], 8.07 nM/g; with Mus musculus [3] it was 7.9 nM/g; with Mus musculus [4] it was 2.97 nM/g; in the test with Mus musculus [5], 15.9 nM/g; with Mus musculus [6] it was 2.41 nM/g. The Concentration was found to be 38.1 nM/g in the test with Mus musculus [7]; 0.9 nM/g in the test on Mus musculus [8]; 2.93 nM/g in the test on Mus musculus [9]; 84.8 nM/g in the test on Mus musculus [10]; 1.38 nM/g in the test on Mus musculus [11]; 5.09 nM/g in the test with Mus musculus [12].

Take `CCN1CC=C(c2cccc(OC)c2)CC1`: the Concentration in the test on Mus musculus [2] is 5.46 nM/g; with Mus musculus [10] it was 62.7 nM/g and 82.1 nM/g; in the test with Mus musculus [13] it was 6.38 nM/g; in the test on Mus musculus [12] it was 4.6 nM/g and 5.55 nM/g.
